Paper PMC2948583 (Journal of proteome research, 2010)

Experiments:
whole saliva proteases = experiment: Proteolysis of purified statherin in pooled whole saliva; assay type: in vitro ADME, human; conditions: WS boiled to abolish protease activities; statherin 400 µg/ml; 37°C; RP-HPLC
Summary of the method: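 Pooled Parafilm-stimulated whole saliva from four healthy donors, boiled to abolish protease activity. Statherin, purified from parotid secretion by zinc precipitation and RP-HPLC, added to 400 µg/ml final. Incubated at 37°C and sampled at 0, 10, 30, 60 and 90 min. Aliquots boiled 10 min, diluted in 0.1% TFA, and run on analytical C-18 RP-HPLC (0–55% buffer B over 74 min). Intact statherin peak integrated.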

[1] = test system: whole saliva supernatant proteases; experiment: Proteolysis of purified statherin in pooled whole saliva supernatant; assay type: in vitro ADME, human; conditions: WSS boiled to abolish protease activities; statherin 400 µg/ml; 37°C; RP-HPLC
Summary of the method: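 Supernatant from pooled stimulated whole saliva (14,000 × g, 20 min, 4°C), boiled to abolish protease activity. Parotid-derived purified statherin added to 400 µg/ml final. Incubated at 37°C and sampled at 0, 1, 3, 5 and 7 h. Aliquots boiled 10 min, diluted in 0.1% TFA, and analysed by analytical C-18 RP-HPLC (0–55% of 80% acetonitrile/0.1% TFA over 74 min). Intact statherin peak area integrated.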

statherin (DSSEEKFLRRIGRFGYGYGPYQPVPEQPLYPQPYQPQYQQYTF; UniProt P02808 20-62, looked up)
Stability of statherin in boiled WS (control) (whole saliva proteases): remained intact
Stability of statherin in boiled WSS (control) [1]: remained intact
